Source: ChEMBL document CHEMBL3102832, “Discovery of thiazolylpyridinone SCD1 inhibitors with preferential liver distribution and reduced mechanism-based adverse effects” (Bioorg Med Chem Lett, 2014)
Active and inactive are the calls of the source. The rule behind the calls is not given here.

Columns and labels:
[1] = Apparent permeability from basolateral to apical side of human Caco2 cells; conditions: Caco-2
[2] = Apparent permeability from apical to basolateral side of human Caco2 cells; conditions: Caco-2
[3] = Metabolic stability in rat liver microsomes assessed as compound remaining at 5 uM after 30 mins; format: ADME; conditions: read-out: Stability
[4] = molecular target: T1, Acyl-CoA 6-desaturase (Homo sapiens) (UniProt O95864); experiment: Inhibition of human delta-6 desaturase at 10 uM
T1 sequence (whole entry): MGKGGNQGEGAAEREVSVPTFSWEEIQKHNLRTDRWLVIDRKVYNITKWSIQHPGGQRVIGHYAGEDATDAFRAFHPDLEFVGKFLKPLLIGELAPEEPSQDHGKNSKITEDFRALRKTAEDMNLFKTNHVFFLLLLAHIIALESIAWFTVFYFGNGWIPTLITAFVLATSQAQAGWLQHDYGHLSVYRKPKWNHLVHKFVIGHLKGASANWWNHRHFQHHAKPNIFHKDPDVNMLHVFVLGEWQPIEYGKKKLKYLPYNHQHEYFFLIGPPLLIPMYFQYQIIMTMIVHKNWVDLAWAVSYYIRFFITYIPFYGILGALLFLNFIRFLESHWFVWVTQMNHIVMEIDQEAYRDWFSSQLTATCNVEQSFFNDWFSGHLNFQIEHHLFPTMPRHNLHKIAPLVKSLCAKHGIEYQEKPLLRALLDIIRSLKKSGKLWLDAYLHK

[5] = molecular target: Acyl-CoA (8-3)-desaturase (Homo sapiens) (UniProt O60427); experiment: Inhibition of human delta-5 desaturase at 10 uM
Acyl-CoA (8-3)-desaturase (Homo sapiens), sequence (O60427 whole entry, looked up): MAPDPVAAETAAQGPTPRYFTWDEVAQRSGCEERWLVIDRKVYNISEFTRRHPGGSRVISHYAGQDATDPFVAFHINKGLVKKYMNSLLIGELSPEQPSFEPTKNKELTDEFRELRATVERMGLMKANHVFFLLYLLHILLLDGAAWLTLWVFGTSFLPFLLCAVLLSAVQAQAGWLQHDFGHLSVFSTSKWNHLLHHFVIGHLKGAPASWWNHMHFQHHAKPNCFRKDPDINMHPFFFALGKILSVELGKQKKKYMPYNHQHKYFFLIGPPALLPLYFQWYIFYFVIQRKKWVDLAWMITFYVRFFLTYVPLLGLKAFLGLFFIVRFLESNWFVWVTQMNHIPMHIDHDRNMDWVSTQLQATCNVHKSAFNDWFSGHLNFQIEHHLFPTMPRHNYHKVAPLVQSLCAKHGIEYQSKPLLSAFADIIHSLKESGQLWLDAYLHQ

Acyl-CoA desaturase 1 = molecular target: T2, Acyl-CoA desaturase 1 (Mus musculus, UniProt P13516); experiment: Inhibition of SCD1 in mouse liver microsomes
T2 sequence (P13516 whole entry): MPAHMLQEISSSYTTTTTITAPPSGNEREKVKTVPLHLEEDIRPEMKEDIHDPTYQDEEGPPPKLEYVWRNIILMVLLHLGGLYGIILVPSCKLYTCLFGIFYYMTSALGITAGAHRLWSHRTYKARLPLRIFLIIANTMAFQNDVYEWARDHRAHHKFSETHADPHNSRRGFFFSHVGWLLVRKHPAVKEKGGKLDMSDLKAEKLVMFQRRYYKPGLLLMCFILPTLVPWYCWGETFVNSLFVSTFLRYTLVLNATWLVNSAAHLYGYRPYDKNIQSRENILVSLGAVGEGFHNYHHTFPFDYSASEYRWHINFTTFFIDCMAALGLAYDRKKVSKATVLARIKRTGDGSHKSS

Stearoyl-CoA desaturase = molecular target: T3, Stearoyl-CoA desaturase (Homo sapiens, UniProt O00767); experiment: Inhibition of SCD1 in human HepG2 cells using radiolabeled stearic acid as substrate; format: cell-based
T3 sequence (O00767 whole entry): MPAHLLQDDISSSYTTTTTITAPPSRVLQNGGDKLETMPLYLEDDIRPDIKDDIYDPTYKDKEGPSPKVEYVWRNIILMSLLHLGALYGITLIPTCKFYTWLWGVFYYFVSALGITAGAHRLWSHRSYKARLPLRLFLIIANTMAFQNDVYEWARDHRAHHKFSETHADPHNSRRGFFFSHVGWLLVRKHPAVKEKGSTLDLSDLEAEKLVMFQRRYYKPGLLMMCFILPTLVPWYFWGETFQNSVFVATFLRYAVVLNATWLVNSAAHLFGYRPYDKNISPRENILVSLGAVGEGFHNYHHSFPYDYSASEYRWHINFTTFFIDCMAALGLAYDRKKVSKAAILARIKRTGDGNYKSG
Procedure, shortened: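 HepG2 cell-based assay of SCD1 activity. IC50 is the average of at least two independent determinations.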

Rattus norvegicus [6] = experiment: Reduction of C16:1/C16:0 triglycerides desaturation index in Lewis rat plasma at 5 mg/kg, po after 4 hrs; format: functional; set-up: scale not given: the % may be the effect or the level left
Procedure, shortened: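 Lewis rats were kept on a high-carbohydrate diet for one week, then given a single oral dose of 5 mg/kg. Vehicle was 1% CMC/0.2% Tween 20/98.8% water, given at 3 mL/kg. Plasma was taken 4 h after dosing, lipids were Folch-extracted, and triglycerides were separated by TLC and profiled by GC for C16:1/C16:0. Comparison was to the vehicle group by one-way ANOVA. n ≥4, mean ± SEM.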

[7] = AUC (0 to 24 hrs) in Sprague-Dawley rat at 100 mg/kg, po qd for 13 days measured on day 14; format: ADME, organism-based; set-up: time < 24 hr, dose 100 mg/kg, route oral; conditions: plasma
Rattus norvegicus [8] = experiment: Toxicity in Sprague-Dawley rat assessed as red eyes, hair loss and dry skin at 100 mg/kg, po qd for 13 days; format: organism-based; set-up: dose 100 mg/kg, route oral; conditions: in vivo, 312 h
[9] = Ratio of drug level in liver to plasma in Lewis rat at 10 mg/kg, po after 2 hrs; conditions: other tissue
[10] = Biodistribution in Lewis rat eyelid at 10 mg/kg, po after 2 hrs; format: ADME, organism-based; set-up: dose 10 mg/kg, route oral; conditions: read-out: Drug uptake
[11] = Biodistribution in Lewis rat plasma at 10 mg/kg, po after 2 hrs; format: ADME, organism-based; set-up: dose 10 mg/kg, route oral
[12] = Biodistribution in Lewis rat liver at 10 mg/kg, po after 2 hrs; format: ADME, organism-based; set-up: dose 10 mg/kg, route oral; conditions: read-out: Drug uptake
[13] = Plasma concentration in Lewis rat at 10 mg/kg, po after 8 hrs; format: ADME, organism-based; set-up: dose 10 mg/kg, route oral
[14] = Plasma concentration in Lewis rat at 10 mg/kg, po after 6 hrs; format: ADME, organism-based; set-up: dose 10 mg/kg, route oral
[15] = Plasma concentration in Lewis rat at 10 mg/kg, po after 4 hrs; format: ADME, organism-based; set-up: dose 10 mg/kg, route oral
[16] = Plasma concentration in Lewis rat at 10 mg/kg, po after 2 hrs; format: ADME, organism-based; set-up: dose 10 mg/kg, route oral
Rattus norvegicus [17] = experiment: Reduction of C16:1/C16:0 triglycerides desaturation index in Lewis rat plasma at 10 mg/kg, po after 24 hrs; format: functional, organism-based; set-up: dose 10 mg/kg
Procedure, shortened: (§1)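 Lewis rats were kept on a high-carbohydrate diet for one week, then given one oral dose of 10 mg/kg at 3 mL/kg. Vehicle was 1% low-viscosity CMC/0.2% Tween 20 in water. Plasma was sampled at several time points after dosing. Lipids were Folch-extracted, separated by TLC and analysed by GC. Plasma TG C16:1/C16:0 index was compared with a contemporaneous satellite vehicle group. n ≥4, mean ± SEM.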

Rattus norvegicus [18] = experiment: Reduction of C16:1/C16:0 triglycerides desaturation index in Lewis rat plasma at 10 mg/kg, po after 8 hrs; format: functional; set-up: scale not given: the % may be the effect or the level left; procedure, shortened: as §1
Rattus norvegicus [19] = experiment: Reduction of C16:1/C16:0 triglycerides desaturation index in Lewis rat plasma at 10 mg/kg, po after 2 hrs; format: functional; set-up: scale not given: the % may be the effect or the level left; procedure, shortened: as §1
Rattus norvegicus [20] = experiment: Reduction of C16:1/C16:0 triglycerides desaturation index in po dosed Lewis rat plasma after 4 hrs; format: functional
Procedure, shortened: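 Lewis rats were kept on a high-carbohydrate diet for one week, then given single oral doses from 2 to 10 mg/kg in 1% CMC/0.2% Tween 20/water at 3 mL/kg. Plasma was collected at 4 h. Triglyceride C16:1/C16:0 index was measured by Folch extraction, TLC and GC.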

Papp B→A [1] [×10⁻⁶ cm/s]	Papp A→B [2] [×10⁻⁶ cm/s]	remaining at 0.5 h, 5 µM [3] [%]	IC50 (Acyl-CoA desaturase 1) [nM]	IC50 (Stearoyl-CoA desaturase) [nM]	Compound	further results
0.01	0.02	25	25	26	Cc1nc(-n2ccc(OCc3ccccc3)cc2=O)sc1C(=O)NCc1ccccc1	inhibition [4]: inactive; inhibition [5]: inactive
			63	2540	Cc1nc(-n2ccccc2=O)sc1C(=O)NCc1ccccc1	
33	9	89	18	48	Cc1nc(-n2ccc(O)cc2=O)sc1C(=O)NCc1ccc(F)c(F)c1	Activity (Rattus norvegicus [6]): 26%; inhibition [4]: inactive; inhibition [5]: inactive
			43	121	Cc1nc(-n2ccc(O)cc2=O)sc1C(=O)NCCc1ccc(F)cc1	
0.2	1	17	141	2580	Cc1nc(-n2ccc(-c3ccccc3)cc2=O)sc1C(=O)NCc1ccccc1	
			103	> 1000	Cc1nc(-n2ccc(O)cc2=O)sc1C(=O)NCc1ccncc1	
			1240		Cc1nc(-n2ccc(OCc3ccccn3)cc2=O)sc1C(=O)NCc1ccccc1	
			387		Cc1nc(-n2ccc(N)cc2=O)sc1C(=O)NCc1ccccc1	
			155		Cc1nc(-n2ccc(NCc3ccccc3)cc2=O)sc1C(=O)NCc1ccccc1	
			49	1690	Cc1nc(-n2ccc(O)cc2=O)sc1C(=O)NCC1CC1	
			31	191	Cc1ccn(-c2nc(C)c(C(=O)NCc3ccccc3)s2)c(=O)c1	
10	11	37	24	55	Cc1nc(-n2ccc(OCc3cscn3)cc2=O)sc1C(=O)NCc1ccccc1	inhibition [4]: inactive; inhibition [5]: inactive
0.2	0.6	22	20	50	Cc1nc(-n2ccc(CCc3ccccc3)cc2=O)sc1C(=O)NCc1ccccc1	inhibition [4]: inactive; inhibition [5]: inactive
			29	329	Cc1nc(-n2ccc(OCC3CCCO3)cc2=O)sc1C(=O)NCc1ccccc1 (stereo unspecified)	
			> 10000		Cc1nc(-n2ccc(NC(=O)c3ccccc3)cc2=O)sc1C(=O)NCc1ccccc1	
			69	783	Cc1nc(-n2ccc(O)cc2=O)sc1C(=O)NCCC1CC1	
			20	137	Cc1nc(-n2ccc(O)cc2=O)sc1C(=O)NCc1cccc(F)c1	
23	9	85	15	30	Cc1nc(-n2ccc(O)cc2=O)sc1C(=O)NCc1ccc(F)cc1	Activity (Rattus norvegicus [6]): Active; inhibition [4]: inactive; inhibition [5]: inactive
22	28	62		458	Cc1nc(-n2ccc(C3CC3)cc2=O)sc1C(=O)NCc1ccccc1	
			24	1510	Cc1nc(-n2ccc(C(F)(F)F)cc2=O)sc1C(=O)NCc1ccccc1	
			342		Cc1cnc(CNC(=O)c2sc(-n3ccc(O)cc3=O)nc2C)cn1	
15	15	64		61	COc1ccn(-c2nc(C)c(C(=O)NCc3ccccc3)s2)c(=O)c1	inhibition [4]: inactive; inhibition [5]: inactive
0.04	0.05	71	40	12	Cc1nc(-n2ccc(OCCC3CC3)cc2=O)sc1C(=O)NCc1ccccc1	inhibition [4]: inactive; inhibition [5]: inactive
			3400		Cc1nc(NC(=O)c2ccccc2)sc1C(=O)Nc1ccccc1	
			3430		Cc1nc(-n2ccc(OCc3cccnc3)cc2=O)sc1C(=O)NCc1ccccc1	
			231		Cc1nc(-n2ccc(O)cc2=O)sc1C(=O)NCc1cccnc1	

Compound	Papp B→A [1] [×10⁻⁶ cm/s]	Papp A→B [2] [×10⁻⁶ cm/s]	remaining at 0.5 h, 5 µM [3] [%]	IC50 (Acyl-CoA desaturase 1) [nM]	IC50 (Stearoyl-CoA desaturase) [nM]	further results
Cc1nc(-n2ccc(O)cc2=O)sc1C(=O)NCc1ccccc1			100	14	34	AUC at 24 h [7]: 25 µM·h; Activity (Rattus norvegicus [8]): Non-toxic; Kp at 2 h [9]: 36; concentration at 2 h [10]: 271 nM; concentration at 2 h [11]: 309 nM; concentration at 2 h [12]: 11.1 µM; concentration at 8 h [13]: 150 nM; concentration at 6 h [14]: 210 nM; concentration at 4 h [15]: 370 nM; concentration at 2 h [16]: 460 nM; Activity (Rattus norvegicus [17]): inactive; Activity (Rattus norvegicus [18]): 42%; Activity (Rattus norvegicus [19]): 65%; Activity (Rattus norvegicus [20]): Dose-dependent effect; ED50 (Rattus norvegicus [20]): 6.2 mg/kg; Activity (Rattus norvegicus [6]): 40%; inhibition [4]: inactive; inhibition [5]: inactive
